# Key:
# Type in all cases: functional
# Escherichia coli [1] = assay: Antimicrobial activity against Escherichia coli DH10B by vitek-2 method; conditions: K-12 DH10B
# Method in brief: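 Plasmid-free recipient E. coli DH10B, used as the host for electroporation transformants, was tested for susceptibility on the automated Vitek-2 system.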
# Escherichia coli [2] = assay: Antimicrobial activity against Escherichia coli isolate 360 expressing beta-lactamase KPC2, CTX-M-15, OXA-9, TEM and PFGE cluster 1 isolated from urine of patient by agar dilution method; conditions: isolate 360, Urine
# Method in brief: (§1)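 Clinical carbapenem-resistant E. coli isolates collected Feb 2005–Oct 2008. Carbapenem MICs determined by agar dilution following CLSI protocols.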
# Escherichia coli [3] = assay: Antimicrobial activity against Escherichia coli isolate 1679T expressing beta-lactamase KPC2, TEM and PFGE cluster 6 isolated from peritoneal fluid of patient by agar dilution method
# Method in brief: (§2)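 Transformant strains. Plasmids purified from the clinical isolates were electroporated into E. coli DH10B. Transformants were selected on LB agar with 100 μg/ml ampicillin, and colonies were PCR-screened for blaKPC before susceptibility testing.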
# Escherichia coli [4] = assay: Antimicrobial activity against Escherichia coli DH10B by Etest; conditions: K-12 DH10B
# Escherichia coli [5] = assay: Antimicrobial activity against Escherichia coli isolate 547 expressing beta-lactamase KPC2, TEM and PFGE cluster 4 isolated from blood of patient by agar dilution method; method in brief: as §1
# Escherichia coli [6] = assay: Antimicrobial activity against Escherichia coli isolate 360T expressing beta-lactamase KPC2, OXA-9 and PFGE cluster 1 isolated from urine of patient by agar dilution method; method in brief: as §2
# Escherichia coli [7] = assay: Antimicrobial activity against Escherichia coli isolate 157T expressing beta-lactamase KPC2 and PFGE cluster 3 isolated from urine of patient by agar dilution method; method in brief: as §2
# Escherichia coli [8] = assay: Antimicrobial activity against Escherichia coli isolate 543T expressing beta-lactamase KPC2 and PFGE cluster 4 isolated from synovial fluid of patient by agar dilution method; method in brief: as §2
# Escherichia coli [9] = assay: Antimicrobial activity against Escherichia coli isolate 339T expressing beta-lactamase KPC2 and PFGE cluster 5 isolated from peritoneal fluid of patient by agar dilution method; method in brief: as §2
# Escherichia coli [10] = assay: Antimicrobial activity against Escherichia coli isolate 339 expressing beta-lactamase KPC2, TEM and PFGE cluster 5 isolated from peritoneal fluid of patient by agar dilution method
# Method in brief: (§3)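 Clinical carbapenem-resistant E. coli isolates from the hospital, February 2005 to October 2008. Carbapenem MICs were determined by agar dilution following CLSI protocols.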
# Escherichia coli [11] = assay: Antimicrobial activity against Escherichia coli isolate 544 expressing beta-lactamase KPC2, TEM and PFGE cluster 4 isolated from abscess of patient by agar dilution method; method in brief: as §3
# Escherichia coli [12] = assay: Antimicrobial activity against Escherichia coli isolate 386T expressing beta-lactamase KPC2, OXA-9 and PFGE cluster 1 isolated from wound of patient by agar dilution method; method in brief: as §2
# Escherichia coli [13] = assay: Antimicrobial activity against Escherichia coli isolate 540 expressing beta-lactamase KPC2, TEM and PFGE cluster 4 isolated from synovial fluid of patient by agar dilution method; method in brief: as §3
# Escherichia coli [14] = assay: Antimicrobial activity against Escherichia coli isolate 386 expressing beta-lactamase KPC2, CTX-M-15, OXA-9, TEM and PFGE cluster 1 isolated from wound of patient by agar dilution method; method in brief: as §1
# Escherichia coli [15] = assay: Antimicrobial activity against Escherichia coli isolate 329T expressing beta-lactamase KPC2 and PFGE cluster 2 isolated from blood of patient by agar dilution method; method in brief: as §2
# Escherichia coli [16] = assay: Antimicrobial activity against Escherichia coli isolate 1679 expressing beta-lactamase KPC2, SHV-12, TEM and PFGE cluster 6 isolated from peritoneal fluid of patient by agar dilution method; method in brief: as §3
# Escherichia coli [17] = assay: Antimicrobial activity against Escherichia coli isolate 547T expressing beta-lactamase KPC2 and PFGE cluster 4 isolated from blood of patient by agar dilution method; method in brief: as §2
# Escherichia coli [18] = assay: Antimicrobial activity against Escherichia coli isolate 329 expressing beta-lactamase KPC2, CTX-M-2, TEM and PFGE cluster 2 isolated from blood of patient by agar dilution method; method in brief: as §3
# Escherichia coli [19] = assay: Antimicrobial activity against Escherichia coli isolate 157 expressing beta-lactamase KPC2, CTX-M-15, TEM and PFGE cluster 3 isolated from urine of patient by agar dilution method; conditions: isolate 157, Urine; method in brief: as §1
# Escherichia coli [20] = assay: Antimicrobial activity against Escherichia coli isolate 547T expressing beta-lactamase KPC2 and PFGE cluster 4 isolated from blood of patient by vitek-2 method
# Escherichia coli [21] = assay: Antimicrobial activity against Escherichia coli isolate 329T expressing beta-lactamase KPC2 and PFGE cluster 2 isolated from blood of patient by vitek-2 method
# Escherichia coli [22] = assay: Antimicrobial activity against Escherichia coli isolate 543 expressing beta-lactamase KPC2, CTX-M-15, TEM and PFGE cluster 4 isolated from synovial fluid of patient by vitek-2 method
# Escherichia coli [23] = assay: Antimicrobial activity against Escherichia coli isolate 339 expressing beta-lactamase KPC2, TEM and PFGE cluster 5 isolated from peritoneal fluid of patient by vitek-2 method
# Escherichia coli [24] = assay: Antimicrobial activity against Escherichia coli isolate 360T expressing beta-lactamase KPC2, OXA-9 and PFGE cluster 1 isolated from urine of patient by vitek-2 method
# Escherichia coli [25] = assay: Antimicrobial activity against Escherichia coli isolate 157 expressing beta-lactamase KPC2, CTX-M-15, TEM and PFGE cluster 3 isolated from urine of patient by vitek-2 method
# Escherichia coli [26] = assay: Antimicrobial activity against Escherichia coli isolate 540 expressing beta-lactamase KPC2, TEM and PFGE cluster 4 isolated from synovial fluid of patient by vitek-2 method
# Escherichia coli [27] = assay: Antimicrobial activity against Escherichia coli isolate 157T expressing beta-lactamase KPC2 and PFGE cluster 3 isolated from urine of patient by vitek-2 method
# Escherichia coli [28] = assay: Antimicrobial activity against Escherichia coli isolate 544 expressing beta-lactamase KPC2, TEM and PFGE cluster 4 isolated from abscess of patient by vitek-2 method
# Escherichia coli [29] = assay: Antimicrobial activity against Escherichia coli isolate 386T expressing beta-lactamase KPC2, OXA-9 and PFGE cluster 1 isolated from wound of patient by vitek-2 method
# Escherichia coli [30] = assay: Antimicrobial activity against Escherichia coli isolate 543T expressing beta-lactamase KPC2 and PFGE cluster 4 isolated from synovial fluid of patient by vitek-2 method
# Escherichia coli [31] = assay: Antimicrobial activity against Escherichia coli isolate 360 expressing beta-lactamase KPC2, CTX-M-15, OXA-9, TEM and PFGE cluster 1 isolated from urine of patient by vitek-2 method
# Escherichia coli [32] = assay: Antimicrobial activity against Escherichia coli isolate 386 expressing beta-lactamase KPC2, CTX-M-15, OXA-9, TEM and PFGE cluster 1 isolated from wound of patient by vitek-2 method
# Escherichia coli [33] = assay: Antimicrobial activity against Escherichia coli isolate 1679T expressing beta-lactamase KPC2, TEM and PFGE cluster 6 isolated from peritoneal fluid of patient by vitek-2 method
# Escherichia coli [34] = assay: Antimicrobial activity against Escherichia coli isolate 329 expressing beta-lactamase KPC2, CTX-M-2, TEM and PFGE cluster 2 isolated from blood of patient by vitek-2 method
# Escherichia coli [35] = assay: Antimicrobial activity against Escherichia coli isolate 547 expressing beta-lactamase KPC2, TEM and PFGE cluster 4 isolated from blood of patient by vitek-2 method
# Escherichia coli [36] = assay: Antimicrobial activity against Escherichia coli isolate 1679 expressing beta-lactamase KPC2, SHV-12, TEM and PFGE cluster 6 isolated from peritoneal fluid of patient by vitek-2 method
# Escherichia coli [37] = assay: Antimicrobial activity against Escherichia coli isolate 339T expressing beta-lactamase KPC2 and PFGE cluster 5 isolated from peritoneal fluid of patient by vitek-2 method
Compound,MIC (Escherichia coli [1]) [µg/mL],MIC (Escherichia coli [2]) [µg/mL],MIC (Escherichia coli [3]) [µg/mL],MIC (Escherichia coli [4]) [µg/mL],MIC (Escherichia coli [5]) [µg/mL],MIC (Escherichia coli [6]) [µg/mL],MIC (Escherichia coli [7]) [µg/mL],MIC (Escherichia coli [8]) [µg/mL],MIC (Escherichia coli [9]) [µg/mL],MIC (Escherichia coli [10]) [µg/mL],MIC (Escherichia coli [11]) [µg/mL],MIC (Escherichia coli [12]) [µg/mL],MIC (Escherichia coli [13]) [µg/mL],MIC (Escherichia coli [14]) [µg/mL],MIC (Escherichia coli [15]) [µg/mL],MIC (Escherichia coli [16]) [µg/mL],MIC (Escherichia coli [17]) [µg/mL],MIC (Escherichia coli [18]) [µg/mL],MIC (Escherichia coli [19]) [µg/mL],MIC (Escherichia coli [20]) [µg/mL],other results
O=C(O)c1cn(C2CC2)c2cc(N3CCNCC3)c(F)cc2c1=O [CIPROFLOXACIN],< 0.25,,,,,,,,,,,,,,,,,,,,
C[C@@H](O)[C@H]1C(=O)N2C(C(=O)O)=C(SCCNC=N)C[C@H]12 [IMIPENEM ANHYDROUS],,4,1,0.25,4,1,2,2,2,2,4,1,4,1,2,8,1,8,8,,
C[C@H]1COc2c(N3CCN(C)CC3)c(F)cc3c(=O)c(C(=O)O)cn1c23.C[C@H]1COc2c(N3CCN(C)CC3)c(F)cc3c(=O)c(C(=O)O)cn1c23.O [LEVOFLOXACIN],< 0.25,,,,,,,,,,,,,,,,,,,< 0.25,"MIC (Escherichia coli [21]): < 0.25 µg/mL; MIC (Escherichia coli [22]): > 8 µg/mL; MIC (Escherichia coli [23]): > 8 µg/mL; MIC (Escherichia coli [24]): < 0.25 µg/mL; MIC (Escherichia coli [25]; isolate 157, Urine): > 8 µg/mL; MIC (Escherichia coli [26]): > 8 µg/mL; MIC (Escherichia coli [27]): < 0.25 µg/mL; MIC (Escherichia coli [28]): > 8 µg/mL; MIC (Escherichia coli [29]): < 0.25 µg/mL; MIC (Escherichia coli [30]): < 0.25 µg/mL; MIC (Escherichia coli [31]; isolate 360, Urine): > 8 µg/mL; MIC (Escherichia coli [32]): > 8 µg/mL; MIC (Escherichia coli [33]): < 0.25 µg/mL; MIC (Escherichia coli [34]): > 8 µg/mL; MIC (Escherichia coli [35]): > 8 µg/mL; MIC (Escherichia coli [36]): > 8 µg/mL; MIC (Escherichia coli [37]): < 0.25 µg/mL"
C[C@@H](O)[C@H]1C(=O)N2C(C(=O)O)=C(S[C@@H]3CN[C@H](C(=O)N(C)C)C3)[C@H](C)[C@H]12 [MEROPENEM],,4,0.5,0.25,4,1,1,0.5,1,2,4,0.25,4,1,1,16,0.5,8,4,,
GENTAMICIN,< 1,,,,,,,,,,,,,,,,,,,< 1,MIC (Escherichia coli [21]): < 1 µg/mL; MIC (Escherichia coli [22]): > 16 µg/mL; MIC (Escherichia coli [23]): > 16 µg/mL; MIC (Escherichia coli [24]): 2 µg/mL; MIC (Escherichia coli [25]): < 1 µg/mL; MIC (Escherichia coli [26]): > 16 µg/mL; MIC (Escherichia coli [27]): < 1 µg/mL; MIC (Escherichia coli [28]): > 16 µg/mL; MIC (Escherichia coli [29]): 4 µg/mL; MIC (Escherichia coli [30]): < 1 µg/mL; MIC (Escherichia coli [31]): 2 µg/mL; MIC (Escherichia coli [32]): 4 µg/mL; MIC (Escherichia coli [33]): < 1 µg/mL; MIC (Escherichia coli [34]): > 16 µg/mL; MIC (Escherichia coli [35]): > 16 µg/mL; MIC (Escherichia coli [36]): > 16 µg/mL; MIC (Escherichia coli [37]): < 1 µg/mL
